From ChEMBL document CHEMBL1139317, “Design, synthesis and biological evaluation of novel bicyclo[1.1.1]pentane-based omega-acidic amino acids as glutamate receptors ligands” (Bioorg Med Chem, 2009)
pKi: −log10 of the molar value. The source made the active and inactive calls. The rule behind the calls is not given here.

Experiments:
Rattus norvegicus = species on record: Rattus norvegicus; test: Agonist activity at NMDA receptor in rat cortical membranes up to 1 mM by [3H]MK801 binding assay; type: cell membranes
Outline: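 [3H]MK801 binding to rat cortical membranes; agonist action read as potentiation of [3H]MK801 binding relative to basal, with glutamate/glycine as reference stimulants of binding.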

[1] = Displacement of [3H]AMPA from AMPA receptor in rat brain membranes; type: cell membranes
[2] = Displacement of [3H]kainic acid from kainate receptor in rat brain membranes; type: cell membranes
[3] = molecular target: Metabotropic glutamate receptor 1 (Homo sapiens, UniProt Q13255); test: Displacement of [3H]Quisqualate from human mGluR1A receptor expressed in BHK cells; type: cell-based
[4] = molecular target: Metabotropic glutamate receptor 5 (Homo sapiens, UniProt P41594); test: Displacement of [3H]Quisqualate from human mGluR5 receptor expressed in BHK cells; type: cell-based
[5] = molecular target: T1, Glutamate NMDA receptor (Rattus norvegicus) (UniProt P35439+Q00959+Q00960+Q00961+Q62645+Q8VHN2+Q9R1M7); test: Antagonist activity at NMDA receptor in rat cortical membranes assessed as inhibition of [3H]MK801 binding in presence of glutamate and glycine; type: cell membranes
[6] = molecular target: T1, Glutamate NMDA receptor (Rattus norvegicus); settings: Brain, Brain membranes
[7] = molecular target: Metabotropic glutamate receptor 4 (Homo sapiens, UniProt Q14833); test: Displacement of [3H]L-AP4 from human mGluR4 receptor expressed in BHK cells
[8] = molecular target: Metabotropic glutamate receptor 2 (Homo sapiens, UniProt Q14416); test: Displacement of [3H]LY341495 from human mGluR2 receptor expressed in BHK cells
Sequence of Metabotropic glutamate receptor 2 (Q14416 whole entry): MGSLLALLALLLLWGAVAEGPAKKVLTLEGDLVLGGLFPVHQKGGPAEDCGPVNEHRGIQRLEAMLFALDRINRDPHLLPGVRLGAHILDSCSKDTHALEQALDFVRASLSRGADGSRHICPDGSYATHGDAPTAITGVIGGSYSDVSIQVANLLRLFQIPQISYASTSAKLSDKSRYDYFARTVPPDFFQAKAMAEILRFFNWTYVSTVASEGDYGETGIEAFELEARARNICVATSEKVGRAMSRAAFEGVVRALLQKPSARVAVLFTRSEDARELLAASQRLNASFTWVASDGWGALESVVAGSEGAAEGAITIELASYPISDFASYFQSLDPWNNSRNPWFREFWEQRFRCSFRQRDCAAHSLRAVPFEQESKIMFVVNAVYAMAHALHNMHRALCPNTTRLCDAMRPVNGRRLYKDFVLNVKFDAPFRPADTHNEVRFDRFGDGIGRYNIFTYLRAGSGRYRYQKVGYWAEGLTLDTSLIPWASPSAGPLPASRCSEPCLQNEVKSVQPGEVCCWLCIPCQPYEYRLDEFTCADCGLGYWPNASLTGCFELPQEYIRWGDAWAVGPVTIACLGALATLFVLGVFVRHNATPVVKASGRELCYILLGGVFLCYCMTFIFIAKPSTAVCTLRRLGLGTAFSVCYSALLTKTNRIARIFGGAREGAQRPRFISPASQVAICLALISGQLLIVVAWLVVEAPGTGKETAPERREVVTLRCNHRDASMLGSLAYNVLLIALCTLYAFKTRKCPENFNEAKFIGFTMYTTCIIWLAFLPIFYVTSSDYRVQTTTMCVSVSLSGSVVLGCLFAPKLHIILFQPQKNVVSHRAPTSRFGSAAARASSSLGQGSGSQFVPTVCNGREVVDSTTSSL

Sequence of Metabotropic glutamate receptor 1 (Q13255 whole entry): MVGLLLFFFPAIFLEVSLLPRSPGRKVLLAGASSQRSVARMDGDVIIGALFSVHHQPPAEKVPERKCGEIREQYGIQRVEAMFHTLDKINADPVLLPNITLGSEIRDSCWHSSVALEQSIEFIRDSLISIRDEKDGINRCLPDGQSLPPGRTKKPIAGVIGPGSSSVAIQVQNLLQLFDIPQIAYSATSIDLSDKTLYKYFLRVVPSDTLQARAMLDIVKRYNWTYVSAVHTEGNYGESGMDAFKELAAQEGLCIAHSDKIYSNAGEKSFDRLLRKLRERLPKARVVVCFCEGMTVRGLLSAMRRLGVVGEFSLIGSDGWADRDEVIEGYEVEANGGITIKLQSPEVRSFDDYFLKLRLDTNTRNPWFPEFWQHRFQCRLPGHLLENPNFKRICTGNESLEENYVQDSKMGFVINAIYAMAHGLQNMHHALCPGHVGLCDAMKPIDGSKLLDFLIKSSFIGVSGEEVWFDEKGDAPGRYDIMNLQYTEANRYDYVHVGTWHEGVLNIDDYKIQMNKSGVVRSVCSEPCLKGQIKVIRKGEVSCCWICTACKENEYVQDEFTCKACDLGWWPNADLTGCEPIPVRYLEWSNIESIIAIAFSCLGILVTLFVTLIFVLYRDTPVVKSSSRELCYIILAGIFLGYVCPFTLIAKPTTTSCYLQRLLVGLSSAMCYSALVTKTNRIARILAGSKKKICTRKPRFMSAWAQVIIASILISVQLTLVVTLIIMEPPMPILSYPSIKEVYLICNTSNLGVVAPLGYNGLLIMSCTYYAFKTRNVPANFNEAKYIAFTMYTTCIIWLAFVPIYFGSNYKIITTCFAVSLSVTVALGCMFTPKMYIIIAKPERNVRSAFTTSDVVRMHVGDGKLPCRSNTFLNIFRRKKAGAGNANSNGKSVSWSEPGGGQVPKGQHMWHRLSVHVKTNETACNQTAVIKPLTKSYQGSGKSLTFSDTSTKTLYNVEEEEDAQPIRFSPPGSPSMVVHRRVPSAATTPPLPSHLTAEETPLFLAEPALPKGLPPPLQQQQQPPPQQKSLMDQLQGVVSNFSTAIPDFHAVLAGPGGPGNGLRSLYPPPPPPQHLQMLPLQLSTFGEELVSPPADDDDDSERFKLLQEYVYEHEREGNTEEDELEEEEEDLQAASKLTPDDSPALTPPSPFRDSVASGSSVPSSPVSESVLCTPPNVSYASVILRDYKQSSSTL
Sequence of Metabotropic glutamate receptor 5 (P41594 whole entry): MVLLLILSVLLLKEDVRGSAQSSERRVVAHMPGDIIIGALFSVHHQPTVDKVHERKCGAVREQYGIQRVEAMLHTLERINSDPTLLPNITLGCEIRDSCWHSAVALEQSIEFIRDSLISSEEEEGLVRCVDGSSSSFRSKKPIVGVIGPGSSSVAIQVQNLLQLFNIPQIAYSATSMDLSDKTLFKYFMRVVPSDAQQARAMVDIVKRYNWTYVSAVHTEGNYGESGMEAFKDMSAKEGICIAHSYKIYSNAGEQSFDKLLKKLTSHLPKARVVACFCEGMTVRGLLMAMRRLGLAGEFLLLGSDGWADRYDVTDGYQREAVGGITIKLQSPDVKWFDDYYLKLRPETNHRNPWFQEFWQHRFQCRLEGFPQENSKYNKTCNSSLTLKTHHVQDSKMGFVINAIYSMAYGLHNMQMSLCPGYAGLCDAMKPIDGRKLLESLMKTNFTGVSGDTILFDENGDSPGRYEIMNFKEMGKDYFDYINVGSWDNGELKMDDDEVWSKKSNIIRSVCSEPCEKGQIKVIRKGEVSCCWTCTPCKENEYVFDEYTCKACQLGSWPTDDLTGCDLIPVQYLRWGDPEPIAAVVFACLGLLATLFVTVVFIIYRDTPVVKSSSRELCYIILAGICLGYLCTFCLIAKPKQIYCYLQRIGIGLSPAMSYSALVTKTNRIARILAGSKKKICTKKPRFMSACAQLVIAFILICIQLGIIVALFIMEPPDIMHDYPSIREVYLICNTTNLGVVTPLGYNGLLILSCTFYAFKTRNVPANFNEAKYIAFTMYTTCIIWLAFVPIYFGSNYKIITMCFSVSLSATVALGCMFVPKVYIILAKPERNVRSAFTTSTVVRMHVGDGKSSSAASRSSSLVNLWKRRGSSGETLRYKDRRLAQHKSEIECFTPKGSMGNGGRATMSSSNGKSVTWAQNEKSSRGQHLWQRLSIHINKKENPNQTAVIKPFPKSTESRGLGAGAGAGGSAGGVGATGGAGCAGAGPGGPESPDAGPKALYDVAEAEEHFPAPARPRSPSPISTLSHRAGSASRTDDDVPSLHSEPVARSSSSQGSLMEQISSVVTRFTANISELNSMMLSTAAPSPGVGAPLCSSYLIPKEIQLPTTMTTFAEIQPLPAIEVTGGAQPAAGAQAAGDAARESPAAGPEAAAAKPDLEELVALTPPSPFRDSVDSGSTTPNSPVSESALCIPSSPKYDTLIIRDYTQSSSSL
Sequence of Metabotropic glutamate receptor 4 (Q14833 whole entry): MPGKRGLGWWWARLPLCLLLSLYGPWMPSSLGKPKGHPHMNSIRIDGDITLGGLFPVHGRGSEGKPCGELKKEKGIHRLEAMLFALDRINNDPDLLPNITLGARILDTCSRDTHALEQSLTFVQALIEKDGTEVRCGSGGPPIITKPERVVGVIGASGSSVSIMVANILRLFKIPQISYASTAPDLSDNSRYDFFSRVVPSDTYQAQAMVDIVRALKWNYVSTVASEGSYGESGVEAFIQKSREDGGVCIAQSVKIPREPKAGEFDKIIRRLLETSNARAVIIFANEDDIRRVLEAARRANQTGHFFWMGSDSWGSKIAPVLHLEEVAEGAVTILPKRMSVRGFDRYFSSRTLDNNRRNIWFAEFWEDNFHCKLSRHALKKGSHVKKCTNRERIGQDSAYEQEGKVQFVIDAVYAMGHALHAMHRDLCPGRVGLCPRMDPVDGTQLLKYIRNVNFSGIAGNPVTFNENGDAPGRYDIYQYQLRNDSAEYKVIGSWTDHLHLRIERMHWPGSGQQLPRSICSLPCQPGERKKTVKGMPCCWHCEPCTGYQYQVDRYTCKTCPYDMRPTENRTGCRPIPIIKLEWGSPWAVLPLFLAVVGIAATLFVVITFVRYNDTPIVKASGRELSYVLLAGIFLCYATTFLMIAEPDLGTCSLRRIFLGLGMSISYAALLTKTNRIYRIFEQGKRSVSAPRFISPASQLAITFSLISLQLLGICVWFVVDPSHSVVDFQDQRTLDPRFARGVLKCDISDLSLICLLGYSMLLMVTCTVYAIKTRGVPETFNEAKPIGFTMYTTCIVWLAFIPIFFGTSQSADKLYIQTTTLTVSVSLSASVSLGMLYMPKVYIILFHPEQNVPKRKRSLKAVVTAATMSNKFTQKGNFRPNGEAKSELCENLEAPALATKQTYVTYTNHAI

Row | Structure (SMILES) | Activity (Rattus norvegicus) | pKi [1] | pKi [2] | pKi [3] | pKi [4] | Activity [5] | logKi [6] | pKi (Glutamate NMDA receptor) | pKi [7] | pKi [8]
1 | N[C@@H](CC12CC(C(=O)O)(C1)C2)C(=O)O | inactive | < 3.52 | < 3.52 | < 3.00 | < 3.52 | inactive | 2.48 | < 3.52 | < 3.00 | < 3.00
2 | N[C@@H](CCP(=O)(O)O)C(=O)O |  | < 3.00 | < 3.00 | < 3.00 | < 3.00 |  |  | < 3.52 | 6.80 | < 3.00
3 | N[C@H](CC12CC(C(=O)O)(C1)C2)C(=O)O | inactive | < 3.52 | < 3.52 | 3.68 | 3.47 | inactive | 1.46 | 4.54 | < 3.00 | < 3.00
4 | O=C(O)[C@H]1CN(CCCP(=O)(O)O)CCN1 |  |  |  |  |  | 103 nM |  |  |  | 
